Key:
[1] = melting temperature; fluorescence melt of hairpins on a sequencing array, two-state fit, raised by 9.35 °C to match UV melts; settings: sodium 0.088 M
Outline: (§1)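 On a sequenced MiSeq flow cell, library hairpins with annealed Cy3 and quencher oligos were imaged for Cy3 fluorescence in 2.5 °C steps up to 60 °C, in 50 mM Na-HEPES pH 8.0, 25 mM NaCl. Normalisation used pre-quench Cy3 and control constructs. Bootstrapped two-state fits gave melting temperature and folding enthalpy, combined by inverse variance across four replicates and with fitted temperatures raised by 9.35 °C to match UV melts.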

[2] = folding enthalpy; higher = less favourable; fluorescence melt of hairpins on a sequencing array, two-state fit; settings: sodium 0.088 M
Outline: as §1

Sequence | Tm [1] [°C] | folding enthalpy [2] [kcal/mol]
GCCGTGCGAAAGCACCGC ((.((((....)))).)) | 55.8 | -16
GTACTACGAAAGTACTAC (((.(((....))).))) | 38.6 | -17.8
GTGGACGAAAGTCGTCAC ((((((....)))..))) | 40.1 | -16.3
GGTGGACGAAAGTCTACC (((.(((....))).))) | 59 | -41.5
GCTTCGCGAAAGCGTGGC ((..(((....)))..)) | 53.3 | -17.4
GAGGGGCGAAAGCCCTC (((.(((....)))))) | 55.5 | -10.1
GTGTGAGGAAACCCACAC (((((.(....).))))) | 48.3 | -31.7
GATCACTTCGTGATC ((((((...)))))) | 58.9 | -46.6
GATCCCAGAGGGATC ((((((...)))))) | 68.5 | -34.2
GCGCGGCGAAAGCTGTGC ((.(.((....)).).)) | 65.2 | -32.2
GTCAACGAAAGTTCGAC ((((((....))).))) | 38.4 | -25.7
GGTCGCCCGAAAGGGACC (((..(((....)))))) | 45.1 | -15.8
GGAGAGGGAAACCTTTCC (((.(((....))).))) | 38.2 | -27.3
GCTGGGGGAAACTCCAGC (((((.(....).))))) | 58 | -37.6
GATCGGGAGGCCGATC ((((((....)))))) | 56.2 | -46.1
GGACCTCGAAAGAGATCC (((.(((....))).))) | 46.7 | -30.6
GTTCTTCGAAAGAAAAAC (((.(((....))).))) | 25.4 | -12.6
GATCCGGTGACGGATC ((((((....)))))) | 67.3 | -38.9
GCTGGCGAAAGCCTGAGC ((((((....)))..))) | 50.2 | -14.8
GATCTCCTTCGAGATC ((((((....)))))) | 52.1 | -42.5
GGTCATGGAAACATGACC (((((((....))))))) | 65.5 | -51.8
GCCGACGAAAGTCACGGC ((((((....)))..))) | 53.1 | -26.8
GAAATACGAAAGTAGTTC (((.(((....))).))) | 42.1 | -26.7
GGAACCGGAAACAGTTCC (((((.(....).))))) | 40 | -28.4

Sequence | Tm [1] [°C] | folding enthalpy [2] [kcal/mol]
GATCTTAAAAAGATC ((((((...)))))) | 42.7 | -27.5
GATCAGGCTACTGATC ((((((....)))))) | 57.4 | -43.8
GTGTGCGAAAGCACTCAC ((((((....)))..))) | 41.8 | -8.88
GATTGACGAAAGTCATC (((.(((....)))))) | 38.9 | -12.7
GCTCAATCGAAAGATAGC (((..(((....)))))) | 31.9 | -11.6
GGTATATCGAAAGATACC (((..(((....)))))) | 33.6 | -16.3
GATCAGATGTCTGATC ((((((....)))))) | 49.7 | -41.8
GTGTGGCGAAAGCCCCAC (((.(((....))).))) | 51.3 | -23.5
GGGGATCCGAAAGGACCC (((..(((....)))))) | 53.9 | -36.7
GCCTACGAAAGTAAAGGC ((((((....)))..))) | 50.2 | -41.2
GGTCTCGGAAACGAAACC (((.(((....))).))) | 39.2 | -27.5
GACTAGGGAAACCTAGCC (.(((((....))))).) | 38.4 | -19.7
GGTTCTCGAAAGAGCACC (((.(((....))).))) | 45.9 | -31.1
GCGATGCGAAAGCTTAGC ((.(.((....)).).)) | 56.9 | -23.6
GCCCTCCGAAAGGAGGC (((.(((....)))))) | 61.2 | -11.9
GATCAGCGCTCTGATC ((((((....)))))) | 50.4 | -33.9
GATCTGAACTCAGATC ((((((....)))))) | 48 | -38.6
GATGGTGGAAACATCGTC ((.(.((....)).).)) | 47.8 | -22
GGTACCGGAAACGGTGTC (..((((....))))..) | 36.7 | -13.4
GTTCCTGAAAAGGAAC ((((((....)))))) | 57.1 | -31.4
GGACAAGGAAACTCGTCC ((((.((....)).)))) | 39.2 | -29.2
GGACGTGGAAACACACCC ((..(((....)))..)) | 25 | -7.91
GTGCTAGGAAACTAGCAC (((((((....))))))) | 65 | -49.4
GCCTCAGCGAAAGCTGGC (((..(((....)))))) | 50.9 | -8.88

Sequence | Tm [1] [°C] | folding enthalpy [2] [kcal/mol]
GATGCCCGAAAGGGTATC (((.(((....))).))) | 58.2 | -29.8
GCGCTGCGAAAGCTTCGC (((..((....))..))) | 54.9 | -20.6
GTCCACGAAAGTGGGAC ((((((....))).))) | 58.3 | -13.6
GGATGCCGAAAGGCTCC (((.(((....)))))) | 55 | -17.8
GCGACTCTCGC ((((...)))) | 49.3 | -22.2
GATCAATCTATTGATC ((((((....)))))) | 49.8 | -43.2
GCCATGCGAAAGCGTCGC ((.(.((....)).).)) | 48 | -12.7
GTATCCGAAAGGACTTAC ((((((....)))..))) | 28.6 | -11.4
GCCTAAACGAAAGTTGGC (((..(((....)))))) | 46.7 | -24.9
GATCCGACCCGGATC ((((((...)))))) | 56.6 | -39.9
CGGTGGCGGAAACGCCCG (((..(((....)))))) | 47 | -11.5
GATCTAAATTAGATC ((((((...)))))) | 37.8 | -21.3
GCTCTCGAAAGAGAAAGC ((((((....)))..))) | 40 | -22.6
GGAATCGAAAGATTTTCC ((((((....)))..))) | 27.8 | -17.7
GCATTCCGAAAGGATGC (((.(((....)))))) | 53.7 | -30.7
CGGCCGGAAACGGGGCCG ((((((....)))..))) | 59.1 | -39.4
GCCAAACGAAAGTTAGGC (((.(((....))).))) | 54.9 | -29.5
GTGTCCGAAAGGAACCAC ((((((....)))..))) | 35.3 | -12.6
GATCCTGGAAAGGATC ((((((....)))))) | 59.5 | -35.6
ATACTGAAAAGTAT (((((....))))) | 30.6 | -12.3
TACGTGAAAACGTA (((((....))))) | 43.5 | -16.8
GTGCACGAAAGTGGCAC ((((((....))).))) | 59.4 | -25.1
GATCGTTGGCACGATC ((((((....)))))) | 52.5 | -32.1
GCGGTGCGAAAGCGTCGC (((..((....))..))) | 65.1 | -32.6

Sequence | Tm [1] [°C] | folding enthalpy [2] [kcal/mol]
GGAACAGGAAACTGTCCC ((.((((....)))).)) | 39.9 | -23.1
ACTATGAAAATAGT (((((....))))) | 32.2 | -11.8
GTCGTACGAAAGTAGGAC (((.(((....))).))) | 53.7 | -39.7
GTGAACGAAAGTTGTCAC ((((((....)))..))) | 27.9 | -21.8
CGTCCGGAAACGGTTACG ((((((....)))..))) | 39.3 | -13.9
GCGAGGCGAAAGCCAAGC ((..(((....)))..)) | 69.2 | -20.5
GGGATTCGAAAGAACCCC (((.(((....))).))) | 49.9 | -34
GCGAACTTCGC ((((...)))) | 48.5 | -17.3
GCCGTCGAAAGACTTGGC ((((((....)))..))) | 50.5 | -17.2
GATCCGATAACGGATC ((((((....)))))) | 59.1 | -33.1
GTGCTAGGAAACTGGTAC ((.(.((....)).).)) | 32.6 | -18.9
GTGGTGGGAAACCACCGC (.(((((....))))).) | 60.5 | -29.4
GGCTGTTCGAAAGAAGCC (((..(((....)))))) | 38.2 | -20.9
GAGTCCCGAAAGGGTCTC (((.(((....))).))) | 53 | -30.6
GATCTAAAGGTAGATC ((((((....)))))) | 33.9 | -18.5
GCACTCGAAAGAGGTTGC ((((((....)))..))) | 37.6 | -18.6
GCCGTGCGAAAGCAACGC ((..(((....)))..)) | 54.1 | -10.9
GCACTGCGAAAGCCATGC (((..((....))..))) | 38.1 | -14.7
GCGTCTTACGC ((((...)))) | 62.5 | -21.1
GGTACGGGAAACTGTGCC ((.((.(....).)).)) | 43.1 | -31.2
GTGTAGCGAAAGCTCAC (((.(((....)))))) | 51.8 | -23.2
